Data taken from publication PMC5474427 (EBioMedicine, 2016).

How the values were obtained:
palmitoyl-α-tubulin = test: Tubulin palmitoylation in NSCLC cell lines; assay type: cell-based; settings: A549 cells, 20 μM for 18 h
palmitoyl-β-tubulin = test: Tubulin palmitoylation in NSCLC cell lines; assay type: cell-based; settings: A549 cells, 20 μM for 18 h
Phospho-b-Catenin (S675) = assay type: in vivo; settings: A549 xenograft tumors, 2 h after final dose on day 20
Method in brief: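 Xenograft tumors were harvested 2 h after the last dose, flash frozen and lysed in buffer with protease and phosphatase inhibitors. Protein was measured by BCA. Lysates from individual mice in each group were pooled so each tumor contributed equal total protein. Western blots were imaged on an infrared imager. Pools were run once, with no statistical testing.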

xenograft tumor models = test: Xenograft tumor models, summary statements across models; assay type: in vivo, mice; settings: three NSCLC studies (CALU6, A549, CTG-0165_P + 6)
Method in brief: (§1)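 Mice with NSCLC cell-line (CALU-6, A549) or patient-derived tumors were randomized by tumor size and dosed once mean tumor size reached 150–200 mm3; ≥10 mice/group. FASN inhibitor 60 mg/kg by oral gavage once daily; paclitaxel 10 mg/kg iv every 4 days or docetaxel 8 or 6 mg/kg iv every 7 days. In combinations, FASN inhibitor was given 2 h before taxane. TGI is % tumor growth from treatment start, drug vs vehicle groups.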

[1] = tested on: CALU6 non-small-cell lung tumor cells; test: Soft agar colony formation; assay type: cell-based
Method in brief: (§2)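 Cells were plated in 0.35% agarose in IMDM with 10% FBS, 1% non-essential amino acids and 1% L-glutamine, containing a dose–response matrix of FASN inhibitor and paclitaxel. This layer sat over a 0.6% bacto-agar base in the same medium. A compound-containing liquid feeder layer was changed weekly. After 3–4 weeks, colonies were stained with 0.005% crystal violet and wells imaged.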

[2] = tested on: β-tubulin mRNA in 22Rv1 prostate tumor cells; test: β-tubulin mRNA expression by RNA sequencing; assay type: cell-based; settings: 22Rv1 cells, 48 h, 1 μM TVB-3166
MRC-5 lung fibroblasts = assay type: cell-based; settings: MRC-5 fibroblasts
[3] = tested on: CALU6 NSCLC adenocarcinoma cell line xenograft; test: CALU6 NSCLC xenograft tumor growth; assay type: in vivo, mice; settings: CALU-6; TVB-3166 60 mg/kg oral once daily; paclitaxel 10 mg/kg iv every 4 days
Method in brief: as §1

[4] = tested on: 22Rv1 prostate tumor cells; test: Soft agar colony formation; assay type: cell-based
Method in brief: as §2

[5] = Phase I, solid tumors; ref Dean et al., 2016; cited from earlier work

Question: With `CCCCCCCCCCCCCCC(Br)C(=O)O` (stereo not drawn) [2-Bromo-Palmitate, 2-bromopalmitate] as the compound, how does the “decrease of palmitoyl-α-tubulin level” value (palmitoyl-α-tubulin) read?
Answer: Its value is 27%.

Question: And the “decrease of palmitoyl-β-tubulin level” value (palmitoyl-β-tubulin)?
Answer: Its value is 79%.

Question: Which “inhibition of β-catenin S675 phosphorylation” value (Phospho-b-Catenin (S675)) does the source give for `CC(=O)O[C@@]12CO[C@@H]1C[C@H](O)[C@@]1(C)C(=O)[C@H](O)C3=C(C)[C@@H](OC(=O)[C@H](O)[C@@H](NC(=O)OC(C)(C)C)c4ccccc4)C[C@@](O)([C@@H](OC(=O)c4ccccc4)[C@H]21)C3(C)C` [Docetaxel] here?
Answer: Its value is 25%.

Question: With `CC(=O)O[C@H]1C(=O)[C@@]2(C)[C@H]([C@H](OC(=O)c3ccccc3)[C@]3(O)C[C@H](OC(=O)[C@H](O)[C@@H](NC(=O)c4ccccc4)c4ccccc4)C(C)=C1C3(C)C)[C@]1(OC(C)=O)CO[C@@H]1C[C@@H]2O` [Paclitaxel] as the compound, how does the “tumor growth inhibition, single agent” value (xenograft tumor models) read?
Answer: Its value is 48–63%.

Question: And the “soft agar colony growth” value ([1]; 3 nM paclitaxel)?
Answer: Its value is “strong inhibition of colony growth”.

Question: And the “soft agar colony growth” value ([1]; paclitaxel 0.3 or 1.0 nM)?
Answer: Its value is “did not affect colony size or number”.

Question: And the “β-tubulin mRNA expression compared to DMSO” value [2]?
Answer: Its value is “no effect”.

Question: And the “effect on microtubule organization in non-tumor cells” value (MRC-5 lung fibroblasts)?
Answer: The value was “very little effect”.

Question: What about the TGI vs. vehicle [3] of the same compound?
Answer: The TGI vs. vehicle was 63%.

Question: And the “soft agar colony growth” value ([4]; 3 nM paclitaxel)?
Answer: Its value is “strong inhibition of colony growth”.

Question: And the “soft agar colony growth” value ([4]; paclitaxel 0.3 or 1.0 nM)?
Answer: Its value is “did not affect colony size or number”.

Question: With `Cc1nnc(-c2cc(C(=O)N3CCC(c4ccc(C#N)cc4)CC3)c(C)cc2C2CCC2)[nH]1` [TVB-2640] as the compound, how does the “oral bioavailability and pharmacokinetics” value [5] read?
Answer: Its value is “excellent”.
